# Assay results from ChEMBL document CHEMBL1123430, “Potential tumor- or organ-imaging agents. 26. Polyiodinated 2-substituted triacylglycerols as hepatographic agents” (J Med Chem, 1986).
# Legend:
# Rattus norvegicus [1] = assay: Distribution of radioactivity of radiolabeled compound in heart of female rats 5 minutes after intravenous administration; assay type: ADME, organism-based; conditions: in vivo
# Rattus norvegicus [2] = assay: Distribution of radioactivity of radiolabeled compound in blood of female rats 5 minutes after intravenous administration; assay type: ADME, organism-based; conditions: in vivo
# Rattus norvegicus [3] = assay: Polyacrylamide Gel Electrophoresis (PAGE) analysis of rat plasma 5 min after intravenous administration of radiolabeled compound concentration of albumin; assay type: functional, organism-based
# In short: (§1)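 Gels were sectioned and counted in a γ counter. Radioactivity in each band (stacking gel, LDL, HDL, albumin, below albumin) is expressed as a percentage of the total radioactivity applied to the gel, ± SEM, n = 3-5.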
# Rattus norvegicus [4] = assay: Polyacrylamide Gel Electrophoresis (PAGE) analysis of rat plasma 5 minutes after intravenous administration of radiolabeled compound in low-density lipoprotein; assay type: functional, organism-based
# In short: (§2)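 ¹²⁵I-labeled compound, radioiodinated by exchange in a pivalic acid melt, solubilized in normal saline with Tween 20 and given iv to adult female Sprague–Dawley rats (200–250 g), 5–30 μCi/animal, 3–4 rats per time point. Plasma was run on polyacrylamide gels. Gels were sectioned and gamma counted. Radioactivity per band (stacking gel, LDL, HDL, albumin, below albumin) is given as % of total applied; mean ± SEM, n = 3-5.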
# Rattus norvegicus [5] = assay: Polyacrylamide Gel Electrophoresis (PAGE) analysis of rat plasma 30 min after intravenous administration of radiolabeled compound at in high density; assay type: functional, organism-based; in short: as §1
# Rattus norvegicus [6] = assay: Polyacrylamide Gel Electrophoresis (PAGE) analysis of rat plasma 5 minutes after intravenous administration of radiolabeled compound at in high density lipoprotein; assay type: functional, organism-based; in short: as §2
# Rattus norvegicus [7] = assay: Polyacrylamide Gel Electrophoresis (PAGE) analysis of rat plasma 5 minutes after intravenous administration of radiolabeled in stacking gel; assay type: functional, organism-based; in short: as §2
# Rattus norvegicus [8] = assay: Distribution of radioactivity of radiolabeled compound in heart of female rats 30 minutes after intravenous administration; assay type: ADME, organism-based; conditions: in vivo, 0.5 h
# Rattus norvegicus [9] = assay: Polyacrylamide Gel Electrophoresis (PAGE) analysis of rat plasma 30 min after intravenous administration of radiolabeled compound ( below albumin); assay type: functional, organism-based; in short: as §1
# Rattus norvegicus [10] = assay: Distribution of radioactivity of radiolabeled compound in kidney of female rats 5 minutes after intravenous administration; assay type: ADME, organism-based; conditions: in vivo
# Rattus norvegicus [11] = assay: Distribution of radioactivity of radiolabeled compound in kidney of female rats 30 minutes after intravenous administration; assay type: ADME, organism-based; conditions: in vivo, 0.5 h
# Rattus norvegicus [12] = assay: Distribution of radioactivity of radiolabeled compound in lung of female rats 5 minutes after intravenous administration; assay type: ADME, organism-based; conditions: in vivo
# Rattus norvegicus [13] = assay: Polyacrylamide Gel Electrophoresis (PAGE) analysis of rat plasma 5 minutes after intravenous administration of radiolabeled compound in stacking gel; assay type: functional, organism-based; in short: as §2
# Rattus norvegicus [14] = assay: Polyacrylamide Gel Electrophoresis (PAGE) analysis of rat plasma 30 min after intravenous administration of radiolabeled compound in low density lipoprotein; assay type: functional, organism-based; in short: as §1
# Rattus norvegicus [15] = assay: Polyacrylamide Gel Electrophoresis (PAGE) analysis of rat plasma 30 min after intravenous administration of radiolabeled compound in albumin; assay type: functional, organism-based; in short: as §1
# Rattus norvegicus [16] = assay: Distribution of radioactivity of radiolabeled compound in liver of female rats 30 minutes after intravenous administration; assay type: ADME, organism-based; conditions: in vivo, 0.5 h
# Rattus norvegicus [17] = assay: Distribution of radioactivity of radiolabeled compound in blood of female rats 30 minutes after intravenous administration; assay type: ADME, organism-based; conditions: in vivo, 0.5 h
# Rattus norvegicus [18] = assay: Polyacrylamide Gel Electrophoresis (PAGE) analysis of rat plasma 5 minutes after intravenous administration of radiolabeled compound (below albumin ); assay type: functional, organism-based; in short: as §2
# Rattus norvegicus [19] = assay: Distribution of radioactivity of radiolabeled compound in lung of female rats 30 minutes after intravenous administration; assay type: ADME, organism-based; conditions: in vivo, 0.5 h
# Rattus norvegicus [20] = assay: Distribution of radioactivity of radiolabeled compound in liver of female rats 5 minutes after intravenous administration; assay type: ADME, organism-based; conditions: in vivo
# Rattus norvegicus [21] = assay: Polyacrylamide Gel Electrophoresis (PAGE) analysis of rat plasma 5 min after intravenous administration of radiolabeled compound in low-density lipoprotein; assay type: functional, organism-based; in short: as §2
# Rattus norvegicus [22] = assay: Polyacrylamide Gel Electrophoresis (PAGE) analysis of rat plasma 30 min after intravenous administration of radiolabeled compound at concentration of high density; assay type: functional, organism-based; in short: as §1
# Rattus norvegicus [23] = assay: Polyacrylamide Gel Electrophoresis (PAGE) analysis of rat plasma 5 min after intravenous administration of radiolabeled compound in albumin; assay type: functional, organism-based; in short: as §1
# Rattus norvegicus [24] = assay: Polyacrylamide Gel Electrophoresis (PAGE) analysis of rat plasma 5 minutes after intravenous administration of radiolabeled compound (below albumin); assay type: functional, organism-based; in short: as §2
# Rattus norvegicus [25] = assay: Percentage […]/CH3OH extract of the radiolabeled compound in rat liver 30 minutes after iv administration; assay type: functional
# In short: (§3)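 Liver and plasma were taken at 5 or 30 min. Plasma was extracted by a modified Folch procedure, and liver was homogenized and extracted. Extracts were run on TLC in hexane/ethyl acetate (5:2) for esters or THF/hexane (1:1) for acids, with unlabeled compound as reference. Plates were cut into 1-cm strips and counted. Values are percent ± SEM, n = 3-5.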
# Rattus norvegicus [26] = assay: Polyacrylamide Gel Electrophoresis (PAGE) analysis of rat plasma 30 min after intravenous administration of radiolabeled compound in low-density lipoprotein; assay type: functional, organism-based; in short: as §1
# Rattus norvegicus [27] = assay: Percentage […]/CH3OH extract of the radiolabeled compound in rat plasma 30 minutes after iv administration; assay type: functional; in short: as §3
# Rattus norvegicus [28] = assay: Percentage […]/CH3OH extract of the radiolabeled compound in rat liver 5 minutes after iv administration; assay type: functional; in short: as §3
# Rattus norvegicus [29] = assay: Polyacrylamide Gel Electrophoresis (PAGE) analysis of rat plasma 5 minutes after intravenous administration of radiolabeled compound in high density lipoprotein; assay type: functional, organism-based; in short: as §2
# Rattus norvegicus [30] = assay: Polyacrylamide Gel Electrophoresis (PAGE) analysis of rat plasma 30 minutes after intravenous administration of radiolabeled compound concentration of stacking gel; assay type: functional, organism-based; in short: as §1
# Rattus norvegicus [31] = assay: Percentage […]/CH3OH extract of the radiolabeled compound in rat plasma 5 minutes after iv administration; assay type: functional; in short: as §3
# Rattus norvegicus [32] = assay: Polyacrylamide Gel Electrophoresis (PAGE) analysis of rat plasma 30 minutes after intravenous administration of radiolabeled in stacking gel; assay type: functional, organism-based; in short: as §1
Dose (Rattus norvegicus [1]) [%],Dose (Rattus norvegicus [2]) [%],Dose (Rattus norvegicus [8]) [%],Dose (Rattus norvegicus [10]) [%],Dose (Rattus norvegicus [11]) [%],Dose (Rattus norvegicus [12]) [%],Dose (Rattus norvegicus [16]) [%],Dose (Rattus norvegicus [17]) [%],Dose (Rattus norvegicus [19]) [%],Dose (Rattus norvegicus [20]) [%],Structure (SMILES),Concentration (Rattus norvegicus [3]),Concentration (Rattus norvegicus [4]) [%],Concentration (Rattus norvegicus [5]) [%],Concentration (Rattus norvegicus [6]) [%],Concentration (Rattus norvegicus [9]),Concentration (Rattus norvegicus [13]) [%],Concentration (Rattus norvegicus [14]),Concentration (Rattus norvegicus [15]),Concentration (Rattus norvegicus [18]),also measured
1.09,5.44,0.72,4.62,5.82,1.49,0.5,2.41,1.07,0.87,Nc1c(I)cc(I)c(CC(=O)O)c1I,76,1,7.3,15.8,7,1.7,0.4,83.6,5.5,Concentration (Rattus norvegicus [7]): 1.7%
0.6,6.04,1.92,0.65,0.65,1.15,4.6,3.73,0.97,2.16,CCCCCCCCCCCCCCCC(=O)OCC(COC(=O)CCCCCCCCCCCCCCC)OC(=O)C(CC)Cc1c(I)cc(I)c(N)c1I (centres undefined),,,,,,4.6,,5.4,3,Concentration (Rattus norvegicus [21]): 35.1; Concentration (Rattus norvegicus [22]): 54.1; Concentration (Rattus norvegicus [23]): 4.4; Concentration (Rattus norvegicus [24]): 3; Activity (Rattus norvegicus [25]): 79.7%; Concentration (Rattus norvegicus [26]): 27.5; Activity (Rattus norvegicus [27]): 92.2%; Activity (Rattus norvegicus [28]): 84.4%; Concentration (Rattus norvegicus [29]): 52.6; Concentration (Rattus norvegicus [30]): 7.1; Activity (Rattus norvegicus [31]): 85.7%
4,2.52,4.14,2.44,1.54,1.02,0.77,1.15,0.45,1.08,Nc1c(I)cc(I)c(CCC(=O)O)c1I,83.6,2.4,13.3,5.3,10.8,4.6,6.9,51.5,4.1,Concentration (Rattus norvegicus [32]): 11
